Results published in ChEMBL document CHEMBL4014276, “Diphenylurea derivatives for combating methicillin- and vancomycin-resistant Staphylococcus aureus” (Eur J Med Chem, 2017).
Values after ≈ are worked out from the molar mass of the structure shown. Active and inactive are the calls of the source. No cut-off for these calls is given here.

What was measured:
J774 = assay: Cytotoxicity against mouse J774 cells up to 16 ug/ml after 24 hrs by MTS assay; format: cell-based; conditions: j774, 24 h
Summary of the method: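 Murine macrophages cultured in DMEM plus 10% FBS, 37 °C, 5% CO2; compounds at 8, 16, 32, 64 µg/mL in triplicate for 24 h against DMSO-matched controls. MTS reagent 4 h, read at OD490. Viability as % of DMSO control (triplicate mean ± SD); one-way ANOVA, Dunnett's post hoc, P < 0.05.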

Staphylococcus aureus [1] = assay: Bactericidal activity against methicillin-resistant Staphylococcus aureus USA400 NRS123 clinical isolate assessed as disruption of bacterial membrane by measuring leakage of 280 nM absorbing material at 5 times MIC after 30 mins by spectrophotometric method; format: functional
Staphylococcus aureus [2] = assay: Bactericidal activity against methicillin-resistant Staphylococcus aureus USA200 NRS383 clinical isolate after 18 hrs by broth microdilution method; format: functional; conditions: USA200 NRS383, 18 h
Summary of the method: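 From MIC wells without visible growth, 5 uL spotted onto Tryptic soy agar, incubated 37 °C for at least 18 h; MBC taken as lowest concentration giving 99.9% growth inhibition.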

[3] = Apparent permeability across basolateral to apical side in human Caco2 cells at 10 uM after 2 hrs by LC-MS/MS method; format: ADME, cell-based; conditions: Caco-2
[4] = AUClast in naive Sprague-Dawley rat at 50 mg/kg ,po administered via gavage by LC-MS/MS method; format: ADME, organism-based; set-up: dose 50 mg/kg, time 0 - last, route oral; conditions: in vivo
Summary of the method: (§1)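 Male naïve rats, three animals; single oral gavage dose in 5% ethanol, 45% PEG 400, 50% water. Blood drawn into EDTA-K2 tubes over 24 h post dose; plasma protein-precipitated with acetonitrile, parent quantified by LC/MS/MS.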

Staphylococcus aureus [5] = assay: Antibacterial activity against methicillin-resistant Staphylococcus aureus USA300 NRS384 clinical isolate preincubated followed by bacterial subculturing for 2 weeks; format: functional
Staphylococcus aureus [6] = assay: Bactericidal activity against methicillin-resistant Staphylococcus aureus USA400 infected in mouse J774 cells assessed as reduction in colony forming units at 16 ug/ml after 24 hrs by time kill assay relative to control; set-up: scale not given: the % may be the effect or the level left
Staphylococcus aureus [7] = assay: Antibacterial activity against methicillin-resistant Staphylococcus aureus USA400 NRS123 clinical isolate preincubated followed by bacterial subculturing for 2 weeks; format: functional
[8] = Total AUC in naive Sprague-Dawley rat at 50 mg/kg ,po administered via gavage by LC-MS/MS method; format: ADME, organism-based; set-up: dose 50 mg/kg, time AUCmax, route oral; conditions: in vivo; summary of the method: as §1
[9] = Half life in human liver microsomes in absence of NADPH by LC-MS/MS method; format: ADME, microsome

SMILES: C/C(=N\NC(=N)N)c1ccc(NC(=O)Nc2ccc(OC3CCCCCC3)cc2)cc1
- Activity (J774): Non-Toxic
- Activity (Staphylococcus aureus [1]): inactive
- MBC (Staphylococcus aureus [2]): 4 µg/mL (≈ 9.47 µM)
- Papp B→A at 2 h, 10 µM [3]: 51.9 ×10⁻⁶ cm/s
- AUC(0-t) [4]: 218 ng·h/mL
- Activity (Staphylococcus aureus [5]): Active
- Activity (Staphylococcus aureus [6]): 69%
- Activity (Staphylococcus aureus [7]): Active
- AUC [8]: 384 ng·h/mL
- half-life [9]: 53.8 min
